Results from ChEMBL document CHEMBL3992510, “Urea Derivatives of 2-Aryl-benzothiazol-5-amines: A New Class of Potential Drugs for Human African Trypanosomiasis” (J Med Chem, 2017).

Assays:
[1] = Selectivity index, ratio of EC50 for human HepG2 cells to EC50 for Trypanosoma brucei brucei BF427; format: toxicity; settings: read-out: Ratio EC50
[2] = Stability in mouse liver microsomes assessed as compound remaining at 1.5 uM in presence of NADPH measured after 5 mins by liquid chromatography/tandem mass spectrometric analysis; format: ADME, microsome; settings: read-out: Stability
Liver [3] = assay: Half life in mouse liver microsomes at 1.5 uM in presence of NADPH by liquid chromatography/tandem mass spectrometric analysis; format: ADME, microsome
Liver [4] = assay: Half life in human liver microsomes at 1.5 uM in presence of NADPH by liquid chromatography/tandem mass spectrometric analysis; format: ADME, microsome
HepG2 = assay: Cytotoxicity against human HepG2 cells assessed as growth inhibition after 48 hrs by Alamar blue assay; format: cell-based; settings: for EC50: Homo sapiens, HepG2, 48 h; for EC90: human, hepg2, 48 h
Outline: (§1)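 CRL-8155 lymphoblasts or HepG2 hepatocellular carcinoma cells are exposed 48 h to serial compound dilutions in quadruplicate. Growth is read with Alamar Blue, and 50% and 90% inhibitory concentrations come from nonlinear regression. Quinacrine is the control.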

[5] = Selectivity index, ratio of EC50 for human CRL8155 cells to EC50 for Trypanosoma brucei brucei BF427; format: toxicity; settings: read-out: Ratio EC50
[6] = Cytotoxicity against human CRL8155 cells assessed as growth inhibition after 48 hrs by Alamar blue assay; format: cell-based; settings: for EC50: Homo sapiens, CRL8155, 48 h; for EC90: human, crl8155, 48 h; outline: as §1
[7] = system: Trypanosoma brucei brucei; assay: Antitrypanosomal activity against Trypanosoma brucei brucei BF427 assessed as growth inhibition measured after 48 hrs by Alamar blue assay; format: functional; settings: BF427, 48 h
Outline: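 Bloodstream-form parasites in HMI-9 medium are exposed to serial compound dilutions in triplicate. Viability is read with Alamar Blue at 48 h. EC50 and EC90 come from nonlinear regression. Pentamidine isethionate is the control.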

[8] = Drug level in mouse plasma at 5 mg/kg, ip administered as single dose measured at 1 hr post dose by liquid chromatography/tandem mass spectrometric analysis; format: ADME, organism-based
Outline: (§2)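 Single ip dose of 5 mg/kg in 5% DMSO/7% Tween 80/3% EtOH in 0.9% saline, three mice per compound (six for one compound). At 1 h, plasma is separated by centrifugation and brain homogenized in acetonitrile. Both are quantified by LC-MS/MS, with brain corrected for 3% v/w blood. Brain/plasma ratio is reported as mean ± SEM.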

[9] = Ratio of drug level in brain to plasma in mouse at 5 mg/kg, ip administered as single dose measured at 1 hr post dose by liquid chromatography/tandem mass spectrometric analysis; format: ADME, organism-based; outline: as §2
[10] = Drug level in mouse brain at 5 mg/kg, ip administered as single dose measured at 1 hr post dose by liquid chromatography/tandem mass spectrometric analysis; format: ADME, organism-based; settings: read-out: Drug uptake; outline: as §2
[11] = Stability in human liver microsomes assessed as compound remaining at 1.5 uM in presence of NADPH measured after 60 mins by liquid chromatography/tandem mass spectrometric analysis; format: ADME, microsome; settings: read-out: Stability
Outline: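 Pooled liver microsomes (0.5 mg/mL) are preincubated 5 min at 37 °C in 0.16 M KH2PO4 with 1 mM NADPH, then test compound is added at 1.5 μM. Aliquots are quenched with 4 volumes of acetonitrile at 0, 5, 10, 15, 30 and 60 min and analyzed by LC-MS/MS. Percent remaining at 5 or 60 min is given when t1/2 is outside the 5–60 min range. Controls: testosterone, dextromethorphan.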

Row | SMILES | selectivity ratio [1] | remaining at 5 min, 1.5 µM [2] [%] | t1/2 (Liver [3]) [min] | t1/2 (Liver [4]) [min] | EC50 (HepG2) [nM] | EC90 (HepG2) [nM] | selectivity ratio [5] | EC50 [6] [nM] | EC90 [6] [nM] | EC50 [7] [nM] | EC90 [7] [nM] | concentration at 1 h [8] [nM] | BPR [9] | concentration at 1 h [10] [nM] | remaining at 1 h, 1.5 µM [11] [%]
1 | O=C(NCCc1nc(-c2cccc(F)c2)cs1)N1CCCC(F)(F)C1 | > 463 | 14 | < 5 | 5.1 | > 50000 | > 50000 | > 463 | > 50000 | > 50000 | 108 | 168 |  |  |  | 
2 | Cl.S=C(NCCc1nc(-c2ccccc2)cs1)N1CCCCC1 | > 2060 | 1.8 | < 5 | 8.2 | > 50000 | > 50000 | > 2060 | > 50000 | > 50000 | 24.3 | 42.4 | 2000 | 0.089 | 187 | 
3 | O=C(Nc1ccc2sc(-c3ccc(F)c(F)c3)nc2c1)N1CCCCC1 | > 224 |  |  |  | > 50000 | > 50000 | > 224 | > 50000 | > 50000 | 223 | 282 | 2520 |  | 1290 | 
4 | O=C(Nc1ccc2sc(-c3ccc(F)c(F)c3)nc2c1)N1CCC(F)CC1 | > 147 |  |  |  | > 50000 | > 50000 | > 147 | > 50000 | > 50000 | 341 | 596 | 2510 |  | 2520 | 
5 | O=C(Nc1ccc2sc(-c3ccc(F)c(F)c3)nc2c1)N1CCC(F)(F)C1 | > 54 |  |  |  | > 50000 | > 50000 | > 54 | > 50000 | > 50000 | 934 | 1660 | 2810 | 7.92 | 21700 | 
6 | O=C(Nc1ccc2sc(-c3ccccc3)nc2c1)c1ccccc1 |  |  | 50 |  |  |  |  |  |  | 2380 | 7740 |  |  |  | 53
7 | CC(C)(CNC(=O)N1CCCCC1)c1nc(-c2ccccc2)cs1 |  | 0 | < 5 |  |  |  |  |  |  | 1300 | 2400 |  |  |  | 
8 | CN(C)C1CCN(C(=O)Nc2ccc3sc(-c4ccc(F)c(F)c4)nc3c2)C1 (stereo not drawn) |  |  |  |  |  |  |  |  |  | 1700 | 1950 | 780 |  | 3000 | 
9 | O=C(Nc1ccc2sc(-c3ccc(F)c(F)c3)nc2c1)N1CC[C@@H](F)C1 | > 153 |  |  |  | > 50000 |  | > 153 | > 50000 | > 50000 | 326 | 491 | 1200 |  | 6350 | 
10 | O=C(Nc1ccc2sc(-c3ccccc3)nc2c1)N1CCCCC1 | > 137 |  | 17 |  | > 50000 | > 50000 | > 137 | > 50000 | > 50000 | 366 | 809 |  |  |  | 62
11 | O=C(NCCc1nc(-c2cccc(F)c2)cs1)N1CCC(F)CC1 | > 1370 | 5.5 | < 5 | 5.6 | > 50000 | > 50000 | > 1370 | > 50000 | > 50000 | 36.6 | 57.5 |  |  |  | 
12 | O=C(NCCc1nc(-c2cccc(F)c2)cs1)N1CCC(F)(F)CC1 | > 305 | 20 | < 5 | 5.8 | > 50000 | > 50000 | > 305 | > 50000 | > 50000 | 164 | 230 |  |  |  | 
13 | O=C(NCCc1nc(-c2ccccc2)cs1)c1ccccc1 |  |  |  |  |  |  |  |  |  |  |  |  | 0.3 |  | 
14 | O=C(NCCc1nc(-c2ccccc2)cs1)N1CCCCC1 |  |  |  |  |  |  |  |  |  |  |  |  | 0.613 |  | 
15 | O=C(Nc1ccc2sc(-c3cccc(F)c3F)nc2c1)N1CCCC1 | > 273 |  |  |  | > 50000 | > 50000 | > 273 | > 50000 | > 50000 | 183 | 394 | 1300 |  | 2310 | 
16 | S=C(NCCc1nc(-c2ccccc2)cs1)c1ccccc1 |  | 0 | < 5 |  |  |  |  |  |  | 1440 | 2630 |  |  |  | 
17 | O=C(NCCc1nc(-c2cccc(F)c2)cs1)N1CCCC(F)C1 (stereo not drawn) | > 1750 | 18 | < 5 | 10 | > 50000 | > 50000 | > 1750 | > 50000 | > 50000 | 28.5 | 55.7 |  |  |  | 
18 | O=C(Nc1ccc2oc(-c3ccccc3)nc2c1)N1CCCCC1 |  |  | 11 |  |  |  |  |  |  | 2800 | 9300 |  |  |  | 77
19 | CC(C)(Cc1csc(-c2ccccc2)n1)NC(=O)N1CCCCC1 |  | 0 | < 5 |  |  |  |  |  |  | 7840 | 9900 |  |  |  | 
20 | O=C(Nc1ccc2sc(-c3cccc(F)c3)nc2c1)N1CCCC1 | > 316 |  | 12 | 37 | > 50000 | > 50000 | > 316 | > 50000 | > 50000 | 158 | 391 | 2220 |  | 2280 | 
21 | O=C(Nc1ccc2sc(-c3ccccc3)nc2c1)N1CCCC1 | > 154 |  | 18 | 30 | > 50000 | > 50000 | > 154 | > 50000 | > 50000 | 325 | 817 | 3400 |  | 4240 | 
